Assay results as given in article PMC3063097 (Angewandte Chemie (International ed. in English), 2010).

How the values were obtained:
Type in all cases: biochemical
myosin V = test: single MANT-ATP turnover measurements, myosin V without actin; settings: absence of actin; data not shown
actomyosin V-ADP = actomyosin V-ADP (Gallus gallus, UniProt Q02440); test: MANT-ADP release from actomyosin V
Procedure, shortened: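 Transient-kinetic measurement of MANT-ADP release from a preformed actomyosin V–ADP complex, using the fluorescent nucleotide analog. Release amplitudes are normalized and plotted against test compound concentration. Affinity comes from the best fit of that concentration dependence of the amplitudes.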

[1] = target: single ATPase motor domain of chicken Myosin Va (Gallus gallus, UniProt Q02440); test: enzyme-coupled steady-state actin-activated ATPase assay, single-headed myosin V
[2] = tested on: skeletal muscle myosin II; test: in vitro ATPase assay myosin II
Aurora kinase = test: in vitro kinase assay Aurora kinase; settings: at 100 μM
CHK1 = test: in vitro kinase assay CHK1; settings: at 100 μM
Casein kinase II = test: in vitro kinase assay Casein kinase II; settings: at 100 μM
Abl kinase = test: in vitro kinase assay Abl kinase; settings: at 100 μM
myosin VI = test: in vitro ATPase assay myosin VI; settings: at 50 μM
PLK1 = test: in vitro kinase assay PLK1; settings: at 100 μM
p42 MAP kinase = test: in vitro kinase assay p42 MAP kinase; settings: at 100 μM

Row | effect on ATP binding and rate-limiting Pi release (myosin V) | effect on ADP release (actomyosin V-ADP; actomyosin-ADP prepared by equilibrating actomyosin and ADP, data not shown) | mode of inhibition (effect on kcat and apparent KM for actin) ([1]; 12 μM MyoVin-1, various concentrations of actin) | increase in KI in presence of 0.1% triton X ([1]; 0.1% triton X in assay buffer vs without) | Ki ([1]; single-headed myosin V, steady-state actin-activated ATP hydrolysis) [µM] | inhibition of ATPase activity ([2]; at 50 μM) | inhibition of kinase (Aurora kinase) | inhibition of kinase (CHK1) | inhibition of kinase (Casein kinase II) | inhibition of kinase (Abl kinase) | inhibition of ATPase activity (myosin VI) | inhibition of kinase (PLK1) | inhibition of kinase (p42 MAP kinase) | inhibition of ATPase activity ([2]; positive control, concentration not given) | SMILES | effect on ADP release (actomyosin V-ADP; actomyosin V-ADP prepared by mixing with ATP)
1 | unaffected | unaffected | uncompetitive inhibition | ~ 1.25 fold | ~6 | not observed any measurable inhibition | 5–10% | 5–10% | 5–10% | 5–10% | not observed any measurable inhibition | 5–10% | 5–10% |  | O=C(O)c1cccc(SCc2cccc(Nc3ncc4c(-c5ccc(N6CCOCC6)cc5)[nH]nc4n3)c2)c1 [Compound 8] | lowers the amplitude, but not the rate constant of ADP release
2 |  |  |  |  |  |  |  |  |  |  |  |  |  | significantly inhibited | Cc1ccc2c(c1)C(=O)C1(O)CCN(c3ccccc3)C1=N2 (stereo not drawn) [blebbistatin, reference compound] | 
